# Bioassay records from PubChem BioAssay.
# SR-BI DiI-HDL act = enhances SR-BI lipid uptake from DiI-HDL | CHO ldlA[mSR-BI] cells, DiI-HDL uptake fluorescence, 3 h; 100 = double the neutral-control signal | activation, % at 12.5 µM | 320,000 compounds, 0.096% hits;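 active means mean replicate activation of at least 60% and every replicate at or above 60%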
#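 Material: SR-BI-overexpressing, LDLR-lacking CHO cells | Dosing: Single compound concentration, delivered by pin transfer | Probe or stimulus: Labelled HDL, 10 µg/mL | Signal: Bottom-read cell fluorescence after medium removal, ex 550/em 595 nm | Schedule: 3 h, 37 °C | Evaluation: HDL uptake via cellular fluorescence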
# CAL PDZ FP-1 = human CAL PDZ-peptide interaction inhibition | Q9HD26 | purified CAL PDZ, TMR-peptide fluorescence polarization, 1 h | inhibition, % at 20 µM | 330,000 compounds, 0.02% hits | AID 504414;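 active means highest replicate inhibition of at least 40%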
#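 Material: tagged CAL PDZ protein CerCALP, purified; buffer or medium: sodium phosphate/NaCl buffer pH 7.4 with TCEP, IgG, Thesit; also added: fluorescent TMR peptide probe; schedule: 1 h incubation at room temperature before polarization reading; technique: fluorescence polarization from S- and P-plane intensities, G-factor corrected; control set: unlabelled peptide and DMSO controls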
# SR-BI DiI inh = mouse SR-BI HDL lipid transfer inhibition; ldlA[mSR-BI] CHO cells, DiI-HDL uptake fluorescence, 3 h; 320,000 compounds, 0.96% hits; AID 488896; inhibition, % at 12.5 µM;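 active means mean replicate inhibition of at least 70% and a set share of replicates each scoring 70 or more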
# Target sequence (Q61009 whole entry, looked up): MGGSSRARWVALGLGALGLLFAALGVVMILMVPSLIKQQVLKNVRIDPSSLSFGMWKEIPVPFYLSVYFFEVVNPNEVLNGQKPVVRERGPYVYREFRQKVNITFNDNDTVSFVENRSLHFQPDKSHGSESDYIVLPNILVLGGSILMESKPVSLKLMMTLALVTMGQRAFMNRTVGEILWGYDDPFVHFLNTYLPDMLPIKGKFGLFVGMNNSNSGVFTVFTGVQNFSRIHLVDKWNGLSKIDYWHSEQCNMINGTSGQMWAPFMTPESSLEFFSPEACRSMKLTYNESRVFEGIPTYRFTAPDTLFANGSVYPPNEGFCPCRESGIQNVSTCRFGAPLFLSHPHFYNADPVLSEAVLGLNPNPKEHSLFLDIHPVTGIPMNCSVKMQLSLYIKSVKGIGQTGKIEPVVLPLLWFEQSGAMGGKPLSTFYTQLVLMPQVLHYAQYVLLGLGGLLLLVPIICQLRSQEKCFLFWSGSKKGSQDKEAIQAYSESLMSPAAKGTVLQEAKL
# miR122 inh = inhibitors of miR-122 in Huh7 cells | activation (reporter increase), % at 12.5 µM | Huh7 miR-122 Renilla luciferase sensor, 48 h; neutral wells = 0, positive control = 100 | 340,000 compounds, 0.3% hits;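 active means mean replicate activation score at least 90 and every replicate individually at or above 90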;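 further: higher luciferase means less miR-122 activity so hits act as miR-122 inhibitors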
# CAL PDZ FP-2 = CAL PDZ (human) peptide binding inhibition | Q9HD26 | purified CAL PDZ, TMR-peptide fluorescence polarization, 1 h | inhibition, % at 24.9 µM | 300,000 compounds, 0.92% hits | AID 602252;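 active means mean inhibition of at least 30% with at least half of replicates also reaching 30%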
# ARNT TACC3 PPI = disrupts binding between human ARNT and TACC3; AlphaScreen His-ARNT PAS-B/GST-TACC3 binding, luminescence; TACC3 fragment carries E629A point mutation; inhibition, % at 9.99 µM; 390,000 compounds, 0.66% hits;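 active means mean inhibition of replicates at least 50% and at least half of replicates each reaching 50%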
# Hits are given with their value; . = inactive; ? = inconclusive; / = no result shown; [ ] = remark or other dose. The list is not random: actives were taken first. Their share in the collection is about 2.1%.
SMILES,SR-BI DiI-HDL act,CAL PDZ FP-1,SR-BI DiI inh,miR122 inh,CAL PDZ FP-2,ARNT TACC3 PPI
Cc1ccc(C(=O)N2CCCC2)cc1S(=O)(=O)Nc1ccccc1,.,.,.,.,.,.
CNC[C@H]1OCCCC[C@@H](C)Oc2ccc(NS(=O)(=O)c3ccc(C)cc3)cc2C(=O)N([C@@H](C)CO)C[C@@H]1C,/,/,/,.,/,/
COc1cc([N+](=O)[O-])cc(/C=N/NC(=O)c2cc(C)nc3ccccc23)c1O,.,.,.,/,.,64
CO[C@H]1CN(C)C(=O)c2ccc(NS(C)(=O)=O)cc2OC[C@@H](C)N(CC2CCOCC2)C[C@H]1C,/,/,/,.,/,.
COc1ccc(NC(=O)Nc2ccc3c(c2)C(=O)N([C@@H](C)CO)C[C@@H](C)[C@@H](CN(C)C(=O)NC2CCCCC2)O3)cc1,/,/,/,.,/,.
CCOC(=O)C1(C)NC(c2cc(OC)c(OC)c(OC)c2)C2C(=O)N(CC)C(=O)C21 (stereo not drawn),.,.,.,.,67,.
COc1ccccc1C(=O)NCCNc1nc2cc(C)cc(C)c2cc1C#N,.,.,110.1,.,.,.
Cn1cccc1-c1nc2ccc(NC(=O)c3cccs3)cc2[nH]1,.,.,.,.,.,36
CCCC#Cc1ccc2c(c1)O[C@@H](CN(C)Cc1ccccn1)[C@H](C)CN([C@H](C)CO)S2(=O)=O,/,/,/,.,/,.
COc1ccc(/C=N/NC(=O)Cc2csc(Nc3cccc(C(F)(F)F)c3)n2)c(OC)c1,.,.,?,.,.,.
O=C(NCc1cccs1)C1CCCN1S(=O)(=O)c1ccccc1F (stereo not drawn),.,/,.,.,86,.
O=C(C[C@@H]1C=C[C@H](NC(=O)c2ccc3c(c2)OCO3)[C@H](CO)O1)NCc1ccc(Cl)cc1,/,/,/,/,/,.
COc1ccccc1S(=O)(=O)N[C@@H]1CC[C@H](CCNC(=O)C2CCCCC2)O[C@H]1CO,/,/,/,/,/,.
Cc1cccc(NC(=O)C2CCCN(C(=O)Nc3ccc(F)cc3)C2)c1 (stereo not drawn),.,.,.,.,44,.
O=C(Nc1nc2ccccc2s1)c1cc(-c2ccccc2)nn1-c1ccccc1,.,.,.,.,.,.
O=C(CSc1nnc(CNC(=O)c2ccccc2F)o1)NCc1ccco1,.,.,.,.,62,.
COc1ccc(CCC(=O)NNC(=O)c2ccccn2)cc1OC,.,.,.,.,98,/
CO[C@@H]1CN(C)C(=O)c2cc(NC(=O)c3ccc(F)cc3)ccc2OC[C@@H](C)NC[C@@H]1C,/,/,/,.,/,.
CO[C@@H]1CN(C)C(=O)c2cc(NC(C)=O)ccc2OC[C@H](C)N(C(=O)c2ccccn2)C[C@@H]1C,/,/,/,.,/,.
CNC(=O)C[C@H]1CC[C@@H]2[C@H](COc3ccc(NC(=O)c4cccs4)cc3C(=O)N2C)O1,/,/,/,.,/,.
Cc1noc(C)c1S(=O)(=O)N(C)C[C@H]1OCCCC[C@@H](C)Oc2ccc(NS(=O)(=O)c3ccc(F)cc3)cc2C(=O)N([C@@H](C)CO)C[C@H]1C,/,/,/,.,/,.
Cc1ccc(C)c(NC(=O)CSc2cccc3cccnc23)c1,/,/,/,.,.,.
CC(C)(CN1CCCC1)NC(=O)C1CCC(=O)N(CCCN2CCOCC2)C1 (stereo not drawn),.,.,.,.,92,.
COc1cc(NCc2ccccc2)c2ncn(C(C)C)c2c1,.,.,.,.,.,.
O=C(CC1Nc2ccccc2NC1=O)NC1CCCCC1 (stereo not drawn),.,.,.,.,.,.
SMILES,SR-BI DiI-HDL act,CAL PDZ FP-1,SR-BI DiI inh,miR122 inh,CAL PDZ FP-2,ARNT TACC3 PPI
CC(/C=C/c1ccccc1)=N/NC(=O)c1cnccn1,.,.,.,.,.,.
COc1ccc(C(=O)Nc2nnc(C3=COCCO3)o2)cc1OC,.,.,.,.,.,37.1
Cc1ccc(S(=O)(=O)N(C)C[C@H]2Oc3ccc(NC(=O)CCCCCC(=O)Nc4ccccc4N)cc3CC(=O)N([C@@H](C)CO)C[C@@H]2C)cc1,/,/,/,.,/,.
CN(c1cccc(NC(=O)c2ccc(Cl)c(S(=O)(=O)Nc3ccccc3)c2)c1)S(C)(=O)=O,.,.,.,197,.,.
Cc1noc(C)c1NC(=O)Nc1ccc2c(c1)CC(=O)N([C@H](C)CO)C[C@H](C)[C@@H](CN(C)C(=O)Nc1c(C)noc1C)O2,/,/,/,.,/,.
Cc1cccc(C)c1NC(=O)CSc1nnc(-c2ccco2)c(-c2ccco2)n1,.,.,.,.,.,57.4
C[C@H](CO)N1C[C@H](C)[C@H](CN(C)C(=O)Nc2cccc3ccccc23)Oc2ncc(C#CCC3CCCC3)cc2C1=O,/,/,/,.,/,.
COc1ccc(/C(C)=N/NC(=O)c2ccc(CSc3cccc4cccnc34)cc2)cc1OC,.,.,90,.,.,.
CCCOc1cc(N(CC)CC)ccc1/C=C(/C#N)c1nc2ccc(C)cc2[nH]1,.,.,89,.,.,.
CCc1ccc(NC(=O)CSc2nc3n[nH]c(C)c3c(=N)n2-c2cccc(OC)c2)cc1,123,.,.,/,/,.
C[C@H]1CN([C@@H](C)CO)C(=O)Cc2cc(NS(=O)(=O)c3ccccc3)ccc2O[C@@H]1CN(C)Cc1ccncc1,/,/,/,.,/,.
CC(C)OC(=O)C(C)(C)Oc1ccc(C(=O)c2ccc(Cl)cc2)cc1,.,.,93,.,.,.
C[C@@H]1CN([C@@H](C)CO)C(=O)c2cccc(NC(=O)Nc3cccc4ccccc34)c2O[C@H]1CN(C)S(=O)(=O)c1ccc(Cl)cc1,/,/,/,.,/,.
COc1ccc(C(=O)Nc2cc3c4c(c2)C(C)C(=O)N4CCC3)cc1 (stereo not drawn),.,.,.,/,.,.
CC1(O)CC(c2ccc(Cl)cc2)=NN1C(=O)c1ccc([N+](=O)[O-])cc1 (stereo not drawn),.,/,89.1,/,.,.
O=C(Nc1ccc(-c2csc(Nc3ccccc3)n2)cc1)c1ccccc1,.,.,86,.,.,.
O=C(Nc1ccc2c(c1)OCO2)C1CC(c2cccc(Br)c2)=NO1 (stereo not drawn),.,/,.,.,42,.
C=CCOC(=O)C1=C(C)NC(C)=C(C(=O)OCC=C)C1c1ccc(C)o1,.,.,.,.,.,.
CN1C(=O)c2cc(NC(=O)c3cccc(F)c3)ccc2OC[C@@H]2O[C@@H](CC(=O)NC3CCC3)CC[C@H]21,/,/,/,.,/,.
O=C(COC(=O)C1=COCCO1)Nc1ncc(C(F)(F)F)cc1Cl,.,.,.,.,.,.
